# Laboratory results reported in ChEMBL document CHEMBL2157987, “Benzimidazole bearing oxadiazole and triazolo-thiadiazoles nucleus: design and synthesis as anticancer agents” (2012).
# Experiments:
# Type in all cases: functional
# 786-0 = test: Cytotoxicity against human 786-0 cells after 48 hrs by SRB assay; details: 786-0, 48 h
# Summary of the method: (§1)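 Five-dose NCI-60 panel screen: cells grown in RPMI 1640 with 5% FBS and 2 mM L-glutamine, preincubated 24 h at 37 °C, 5% CO2. Five 10-fold dilutions, 0.01–100 µM, applied for 48 h. Fixed with cold TCA (10% final), stained with 0.4% SRB, absorbance read at 515 nm. GI50, TGI and LC50 were taken from log concentration versus % growth curves using time-zero plates.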
# A498 = test: Cytotoxicity against human A498 cells after 48 hrs by SRB assay; details: A498, 48 h; summary of the method: as §1
# ACHN = test: Cytotoxicity against human ACHN cells after 48 hrs by SRB assay; summary of the method: as §1
# SN12C = test: Cytotoxicity against human SN12C cells after 48 hrs by SRB assay
# Summary of the method: (§2)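 Cells were grown in RPMI 1640 with 5% FBS and 2 mM L-glutamine, then held 24 h at 37 °C and 5% CO2 before dosing. TCA-fixed time-zero plates were kept. Compound was dissolved in DMSO and given at five 10-fold dilutions for 48 h. Cells were fixed with cold TCA (10% final), stained with 0.4% SRB and read at 515 nm. GI50, TGI and LC50 came from Ti/Tz/control growth formulas.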
# TK-10 = test: Cytotoxicity against human TK10 cells after 48 hrs by SRB assay; details: TK-10, 48 h; summary of the method: as §2
# UO-31 = test: Cytotoxicity against human UO31 cells after 48 hrs by SRB assay; details: UO-31, 48 h; summary of the method: as §2
# PC-3 = test: Cytotoxicity against human PC3 cells after 48 hrs by SRB assay; details: PC-3, 48 h; summary of the method: as §1
# DU-145 = test: Cytotoxicity against human DU145 cells after 48 hrs by SRB assay; details: DU-145, 48 h; summary of the method: as §1
# MDA-MB-231 = test: Cytotoxicity against human MDA-MB-231 cells after 48 hrs by SRB assay; details: MDA-MB-231, 48 h; summary of the method: as §1
# T47D = test: Cytotoxicity against human T47D cells after 48 hrs by SRB assay; summary of the method: as §2
# MDA-MB-468 = test: Cytotoxicity against human MDA-MB-468 cells after 48 hrs by SRB assay; details: MDA-MB-468, 48 h; summary of the method: as §1
# [1] = read-out: LC50 (the source's name)
# [2] = read-out: pLC50 (the source's name) (converted)
smiles,measurement,setting,value
Nc1cc(Br)c(-c2nnc(CCC(=O)c3nc4ccccc4[nH]3)o2)c(Br)c1,GI50,786-0,20.9 µM
same,LC50,786-0; read-out: LC50,> 100 µM
same,TGI,786-0; read-out: TGI,61.7 µM
same,LC50,786-0; read-out: pLC50 (converted),> 100 µM
same,TGI,786-0; read-out: pTGI (converted),61.7 µM
same,GI50,A498,0.661 µM
same,CC50,A498; [1],> 100 µM
same,TGI,A498; read-out: TGI,10.5 µM
same,CC50,A498; [2],> 100 µM
same,TGI,A498; read-out: pTGI (converted),10.5 µM
same,GI50,ACHN,47.9 µM
same,LC50,ACHN; read-out: LC50,> 100 µM
same,TGI,ACHN; read-out: TGI,> 100 µM
same,LC50,ACHN; read-out: pLC50 (converted),> 100 µM
same,TGI,ACHN; read-out: pTGI,> 100 µM
same,GI50,SN12C,29.5 µM
same,CC50,SN12C; [1],> 100 µM
same,TGI,SN12C; read-out: TGI,> 100 µM
same,CC50,SN12C; [2],> 100 µM
same,TGI,SN12C; read-out: pTGI,> 100 µM
same,GI50,TK-10,36.3 µM
same,LC50,TK-10; read-out: LC50,> 100 µM
same,TGI,TK-10; read-out: TGI,> 100 µM
same,LC50,TK-10; read-out: pLC50 (converted),> 100 µM
same,TGI,TK-10; read-out: pTGI,> 100 µM
same,GI50,UO-31,4.07 µM
same,CC50,UO-31; [1],> 100 µM
same,TGI,UO-31; read-out: TGI,> 100 µM
same,CC50,UO-31; [2],> 100 µM
same,TGI,UO-31; read-out: pTGI,> 100 µM
same,GI50,PC-3,3.09 µM
same,LC50 (concentration killing 50% of cells),PC-3; read-out: LC50,> 100 µM
same,TGI,PC-3; read-out: TGI,> 100 µM
same,LC50 (concentration killing 50% of cells),PC-3; read-out: pLC50 (converted),> 100 µM
same,TGI,PC-3; read-out: pTGI,> 100 µM
same,GI50,DU-145,5.37 µM
same,LC50 (50% lethal concentration),DU-145; read-out: LC50,> 100 µM
same,TGI,DU-145; read-out: TGI,53.5 µM
same,LC50 (50% lethal concentration),DU-145; read-out: pLC50 (converted),> 100 µM
same,TGI,DU-145; read-out: pTGI (converted),53.7 µM
same,GI50,MDA-MB-231,10.2 µM
same,LC50,MDA-MB-231; read-out: LC50,> 100 µM
same,TGI,MDA-MB-231; read-out: TGI,86.8 µM
same,LC50,MDA-MB-231; read-out: pLC50 (converted),> 100 µM
same,TGI,MDA-MB-231; read-out: pTGI (converted),87.1 µM
same,GI50,T47D,23.4 µM
same,LC50,T47D; read-out: LC50,> 100 µM
same,TGI,T47D; read-out: TGI,> 100 µM
same,LC50,T47D; read-out: pLC50 (converted),> 100 µM
same,TGI,T47D; read-out: pTGI,> 100 µM
same,GI50,MDA-MB-468,1.95 µM
same,LC50,MDA-MB-468; read-out: LC50,> 100 µM
same,TGI,MDA-MB-468; read-out: TGI,6.97 µM
same,LC50,MDA-MB-468; read-out: pLC50 (converted),> 100 µM
same,TGI,MDA-MB-468; read-out: pTGI (converted),6.92 µM
